{"source": "ChEMBL document CHEMBL5107979", "about": "“Encoding BRAF inhibitor functions in protein degraders” (RSC Med Chem, 2022)", "key": {"[1]": {"tested_on": "von Hippel-Lindau disease tumor suppressor/Serine/threonine-protein kinase B-raf (Homo sapiens), P15056+P40337 [V600E]", "experiment": "Protac activity at VHL/BRAF V600E mutant degradation in human SK-MEL-28 cells harboring wild type NRAS assessed as remaining BRAF V600E level at 10 uM incubated for 24 hrs by densitometric analysis", "format": "cell-based", "outline": "(§1)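 SK-MEL-28 melanoma cells (STR-authenticated, mycoplasma-free) in DMEM + 10% FCS, 37°C, 5% CO2; 100,000 cells/well seeded, grown 48 h, then compound-treated as indicated. Lysis in D0.4 buffer (HEPES pH 7.5, 0.4 M KCl, Triton X-100, EDTA) with protease/phosphatase inhibitors. Lysates run on 4-12% Bis-Tris gels and blotted to PVDF. LI-COR imaging; BRAF densitometry normalised to loading control, expressed relative to DMSO.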"}, "[2]": {"experiment": "Plasma protein binding in human at 0.5 mg/ml by HPLC analysis", "format": "ADME, cell-free", "settings": "read-out: PPB (converted)", "outline": "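HSA column (50 × 3 mm, 5 μm), 30 °C; samples 0.5 mg/mL in MeCN/DMSO 9:1, 2 μL injected. 50 mM ammonium acetate pH 7.4 to 30% iPrOH gradient over 5.4 min, held to 18 min; 1.0 mL/min, UV 254 nm. Log retention times calibrated to ten reference drugs' logK (R² = 0.94), converted to %PPB.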"}, "SK-MEL-28 [3]": {"tested_on": "SK-MEL-28", "experiment": "Anticancer activity against human SK-MEL-28 cells assessed as reduction in cell viability incubated for 120 hrs by CellTiter-Glo luminescent assay", "format": "functional, cell-based", "outline": "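SK-MEL-28 in DMEM with 10% FCS, 37°C, 5% CO2; seeded 400 cells/well in 384-well plates. T0 CellTiter-Glo reading taken at 24 h on a parallel plate; compounds dispensed acoustically, 5 days incubation, then CellTiter-Glo luminescence. Normalised to DMSO; GI50 by four-parameter log(inhibitor) vs response fit; mean±s.d., n=3.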"}, "[4]": {"tested_on": "von Hippel-Lindau disease tumor suppressor/Serine/threonine-protein kinase B-raf (Homo sapiens), P15056+P40337 [V600E]", "experiment": "Protac activity at VHL/BRAF V600E mutant degradation in human SK-MEL-28 cells harboring wild type NRAS assessed as remaining BRAF V600E level at 1 uM incubated for 4 hrs by densitometric analysis", "format": "cell-based", "outline": "as §1"}, "[5]": {"experiment": "Distribution coefficient, logD of compound at pH 7.4 by chromatographic method", "format": "physicochemical", "settings": "octanol/water", "outline": "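Chromatographic retention-time method at pH 7.4, calibrated against six reference drugs (atenolol, metoprolol, labetalol, diltiazem, triphenylene, permethrin) of known logD7.4 (R² = 0.99); mean analyte retention times converted via calibration line. At least two independent measurements per analyte.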"}, "[6]": {"target": "Serine/threonine-protein kinase B-raf (Homo sapiens, UniProt P15056, V600E)", "sequence (P15056 2-766 V600E limits assumed)": "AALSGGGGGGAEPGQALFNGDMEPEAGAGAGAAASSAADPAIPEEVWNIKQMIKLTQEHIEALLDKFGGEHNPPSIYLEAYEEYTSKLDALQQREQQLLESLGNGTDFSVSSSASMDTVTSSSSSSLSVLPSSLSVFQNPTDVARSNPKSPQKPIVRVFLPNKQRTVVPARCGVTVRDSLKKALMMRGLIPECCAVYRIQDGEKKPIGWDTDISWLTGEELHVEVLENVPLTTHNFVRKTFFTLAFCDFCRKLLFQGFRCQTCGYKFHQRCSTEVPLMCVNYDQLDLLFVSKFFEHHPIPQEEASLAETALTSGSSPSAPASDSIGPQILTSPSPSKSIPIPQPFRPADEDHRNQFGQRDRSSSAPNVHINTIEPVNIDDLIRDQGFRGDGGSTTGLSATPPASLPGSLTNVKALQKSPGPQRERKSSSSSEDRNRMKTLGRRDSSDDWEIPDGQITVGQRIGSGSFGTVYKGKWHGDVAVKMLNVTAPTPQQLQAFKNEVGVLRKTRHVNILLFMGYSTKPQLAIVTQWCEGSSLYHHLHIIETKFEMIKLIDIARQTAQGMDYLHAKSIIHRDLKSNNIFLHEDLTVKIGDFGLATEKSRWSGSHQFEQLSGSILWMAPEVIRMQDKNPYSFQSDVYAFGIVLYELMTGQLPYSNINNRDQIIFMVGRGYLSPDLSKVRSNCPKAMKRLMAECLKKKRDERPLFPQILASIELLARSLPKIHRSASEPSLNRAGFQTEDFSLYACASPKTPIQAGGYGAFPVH", "experiment": "Inhibition of BRAF V600E mutant (unknown origin) using MEK1 (K97R) as substrate in presence of [gamma-33P]ATP by radiometric assay"}, "SK-MEL-28 [7]": {"tested_on": "SK-MEL-28", "experiment": "Inhibition of ERK signalling pathway in human SK-MEL-28 cells harboring BRAF V600E mutant/wild type NRAS assessed as reduction in phosphorylated ERK level at 0.1 to 10 uM incubated for 4 hrs by densitometric analysis", "format": "cell-based", "settings": "dose 0.1-10 µM", "outline": "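SK-MEL-28 melanoma in DMEM/10% FCS, plated 100,000 cells/well, grown 48 h, treated 4 h at indicated doses. Lysates (HEPES pH 7.5, 0.4 M KCl, 0.4% Triton X-100, protease/phosphatase inhibitors) immunoblotted on PVDF, imaged by LI-COR; densitometry normalised to loading control, relative to DMSO; mean of five independent repeats for dose-response.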"}, "SK-N-AS [8]": {"tested_on": "SK-N-AS", "experiment": "Effect on ERK signalling pathway in human SK-N-AS harboring wild type BRAF/NRAS […] mutant assessed as BRAF level at 0.1 to 10 uM incubated upto 24 hrs by western blot analysis", "format": "functional, cell-based", "settings": "dose 0.1-10 µM", "outline": "(§2)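 SK-N-AS neuroblastoma (NRAS mutant), DMEM/10% FCS, plated 100,000 cells/well, grown 48 h, then treated 4 h at indicated doses or 24 h at 10 μM. Lysed in HEPES pH 7.5/KCl/Triton buffer with protease and phosphatase inhibitors; SDS-PAGE, PVDF transfer, LI-COR imaging; densitometry normalised to loading control, relative to DMSO.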"}, "SK-N-AS [9]": {"tested_on": "SK-N-AS", "experiment": "Effect on ERK signalling pathway in human SK-N-AS harboring wild type BRAF/NRAS […] mutant assessed as phosphorylated ERK level at 0.1 to 10 uM incubated upto 24 hrs by western blot analysis", "format": "functional, cell-based", "settings": "dose 0.1-10 µM", "outline": "as §2"}, "[10]": {"tested_on": "von Hippel-Lindau disease tumor suppressor/Serine/threonine-protein kinase B-raf (Homo sapiens), P15056+P40337 [V600E]", "experiment": "Protac activity at VHL/BRAF V600E mutant degradation in human SK-MEL-28 cells harboring wild type NRAS assessed as remaining BRAF V600E level at 0.1 to 10 uM incubated for 4 hrs by densitometric analysis", "format": "cell-based", "settings": "dose 0.1-10 µM", "outline": "as §1"}}, "note": "The source made the active and inactive calls. No cut-off for these calls is given here."}
{"smiles": "CCN(C)S(=O)(=O)Nc1ccc(F)c(C(=O)c2c[nH]c3ncc(-c4ccc(N5CCN(CC(=O)N[C@H](C(=O)N6C[C@H](O)C[C@H]6C(=O)NCc6ccc(-c7scnc7C)cc6)C(C)(C)C)CC5)cc4)cc23)c1F", "values": [{"measurement": "Activity", "setting": "[1]", "result": "Active"}, {"measurement": "fraction unbound at 0.5 mg/ml", "setting": "[2]", "result": 0.04}, {"measurement": "Activity", "setting": "SK-MEL-28 [3]", "result": "Active"}, {"measurement": "Remaining BRAF V600E level", "setting": "[4]", "result": 52, "unit": "%"}, {"measurement": "chromatographic logD", "setting": "[5]", "result": 3.2}]}
{"smiles": "CCCS(=O)(=O)Nc1ccc(F)c(C(=O)c2c[nH]c3ncc(-c4ccc(C(=O)NCCOCCOCC(=O)N[C@H](C(=O)N5C[C@H](O)C[C@H]5C(=O)NCc5ccc(-c6scnc6C)cc5)C(C)(C)C)cc4)cc23)c1F", "values": [{"measurement": "IC50", "setting": "[6]", "result": 8.5, "unit": "nM"}, {"measurement": "fraction unbound at 0.5 mg/ml", "setting": "[2]", "result": 0.05}, {"measurement": "inhibition", "setting": "SK-MEL-28 [7]", "result": "Active"}, {"measurement": "Remaining BRAF V600E level", "setting": "[4]", "result": "> 95", "unit": "%"}, {"measurement": "chromatographic logD", "setting": "[5]", "result": 2.3}]}
{"smiles": "CCCS(=O)(=O)Nc1ccc(F)c(C(=O)c2c[nH]c3ncc(-c4ccc(C(=O)NCCOCCOCCOCCCCC(=O)N[C@H](C(=O)N5C[C@H](O)C[C@H]5C(=O)NCc5ccc(-c6scnc6C)cc5)C(C)(C)C)cc4)cc23)c1F", "values": [{"measurement": "IC50", "setting": "[6]", "result": 0.31, "unit": "nM"}, {"measurement": "fraction unbound at 0.5 mg/ml", "setting": "[2]", "result": 0.05}, {"measurement": "inhibition", "setting": "SK-MEL-28 [7]", "result": "Active"}, {"measurement": "Remaining BRAF V600E level", "setting": "[4]", "result": "> 95", "unit": "%"}, {"measurement": "chromatographic logD", "setting": "[5]", "result": 2.4}]}
{"smiles": "CCCS(=O)(=O)Nc1ccc(F)c(C(=O)c2c[nH]c3ncc(-c4ccc(C(=O)NCCCCCCOCCCCCOCCCCC(=O)N[C@H](C(=O)N5C[C@H](O)C[C@H]5C(=O)NCc5ccc(-c6scnc6C)cc5)C(C)(C)C)cc4)cc23)c1F", "values": [{"measurement": "IC50", "setting": "[6]", "result": 48, "unit": "nM"}, {"measurement": "fraction unbound at 0.5 mg/ml", "setting": "[2]", "result": 0.04}, {"measurement": "inhibition", "setting": "SK-MEL-28 [7]", "result": "Active"}, {"measurement": "Remaining BRAF V600E level", "setting": "[4]", "result": "> 95", "unit": "%"}, {"measurement": "chromatographic logD", "setting": "[5]", "result": 3.7}]}
{"smiles": "O=C1Nc2ccc(I)cc2C1=Cc1cc(Br)c(O)c(Br)c1", "note": "[GW305074X]", "values": [{"measurement": "chromatographic logD", "setting": "[5]", "result": 2.3}]}
{"smiles": "CCCS(=O)(=O)Nc1ccc(F)c(C(=O)c2c[nH]c3ncc(-c4ccc(N5CCN(CC(=O)N[C@H](C(=O)N6C[C@H](O)C[C@H]6C(=O)NCc6ccc(-c7scnc7C)cc6)C(C)(C)C)CC5)cc4)cc23)c1F", "values": [{"measurement": "Activity", "setting": "SK-N-AS [8]", "result": "Active"}, {"measurement": "fraction unbound at 0.5 mg/ml", "setting": "[2]", "result": 0.04}, {"measurement": "Activity", "setting": "SK-N-AS [9]", "result": "Active"}, {"measurement": "Remaining BRAF V600E level", "setting": "[4]", "result": 46, "unit": "%"}, {"measurement": "chromatographic logD", "setting": "[5]", "result": 2.9}, {"measurement": "Activity", "setting": "[10]", "result": "Active"}]}
{"smiles": "CCN(C)S(=O)(=O)Nc1ccc(F)c(C(=O)c2c[nH]c3ncc(-c4cnc(N5CCN(CC(=O)N[C@H](C(=O)N6C[C@H](O)C[C@H]6C(=O)N[C@@H](C)c6ccc(-c7scnc7C)cc6)C(C)(C)C)CC5)nc4)cc23)c1F", "values": [{"measurement": "fraction unbound at 0.5 mg/ml", "setting": "[2]", "result": 0.04}, {"measurement": "Remaining BRAF V600E level", "setting": "[4]", "result": "> 95", "unit": "%"}, {"measurement": "chromatographic logD", "setting": "[5]", "result": 3.2}]}
{"smiles": "CCCS(=O)(=O)Nc1ccc(F)c(C(=O)c2c[nH]c3ncc(-c4ccc(C(=O)NCCOCCOCCOCCOc5cc(-c6scnc6C)ccc5CNC(=O)[C@@H]5C[C@@H](O)CN5C(=O)[C@H](C(C)C)N5Cc6ccccc6C5=O)cc4)cc23)c1F", "values": [{"measurement": "IC50", "setting": "[6]", "result": 3.4, "unit": "nM"}, {"measurement": "fraction unbound at 0.5 mg/ml", "setting": "[2]", "result": 0.04}, {"measurement": "inhibition", "setting": "SK-MEL-28 [7]", "result": "Active"}, {"measurement": "Remaining BRAF V600E level", "setting": "[4]", "result": 73, "unit": "%"}, {"measurement": "chromatographic logD", "setting": "[5]", "result": 2.5}]}
{"smiles": "CCCS(=O)(=O)Nc1ccc(F)c(C(=O)c2c[nH]c3ncc(-c4ccc(CNC(=O)CCCCOCCCCOCCCCOc5cc(-c6scnc6C)ccc5CNC(=O)[C@@H]5C[C@@H](O)CN5C(=O)[C@H](C(C)C)N5Cc6ccccc6C5=O)cc4)cc23)c1F", "values": [{"measurement": "IC50", "setting": "[6]", "result": 10, "unit": "nM"}, {"measurement": "fraction unbound at 0.5 mg/ml", "setting": "[2]", "result": 0.04}, {"measurement": "inhibition", "setting": "SK-MEL-28 [7]", "result": "Active"}, {"measurement": "Remaining BRAF V600E level", "setting": "[4]", "result": 77, "unit": "%"}, {"measurement": "chromatographic logD", "setting": "[5]", "result": 3.6}]}
{"smiles": "CCCS(=O)(=O)Nc1ccc(F)c(C(=O)c2c[nH]c3ncc(-c4ccc(CNC(=O)CCCCOCCOCCOCCOc5cc(-c6scnc6C)ccc5CNC(=O)[C@@H]5C[C@@H](O)CN5C(=O)[C@H](C(C)C)N5Cc6ccccc6C5=O)cc4)cc23)c1F", "values": [{"measurement": "IC50", "setting": "[6]", "result": 3.8, "unit": "nM"}, {"measurement": "fraction unbound at 0.5 mg/ml", "setting": "[2]", "result": 0.04}, {"measurement": "inhibition", "setting": "SK-MEL-28 [7]", "result": "Active"}, {"measurement": "Remaining BRAF V600E level", "setting": "[4]", "result": 77, "unit": "%"}, {"measurement": "chromatographic logD", "setting": "[5]", "result": 2.7}]}
